Test results from ChEMBL document CHEMBL5357066, “Development of Novel Membrane Disrupting Lipoguanidine Compounds Sensitizing Gram-Negative Bacteria to Antibiotics” (ACS Med Chem Lett, 2024).
In brackets after ≈: the same amount, converted by molar mass.

Columns and labels:
Pseudomonas aeruginosa [1] = test: Synergistic antibacterial activity against Pseudomonas aeruginosa NCTC 13437 assessed as rifampicin MIC at <=0.25 times MIC incubated for overnight by microbroth dilution checkerboard assay; format: functional
In short: (§1)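 Checkerboard microdilution in Tryptic Soy Broth, run like the MIC assay. Overnight TSB cultures were back-diluted to OD 0.01 and added 1:1 to the combined two-fold series of both agents, then incubated overnight at 37 °C. Growth/no-growth was called at <0.1 OD600. MICs alone were read on the same plates. FIC index came from the most synergistic well; three independent repeats, mean ± SD.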

Acinetobacter baumannii [2] = test: Synergistic antibacterial activity against Acinetobacter baumannii ATCC 17978 assessed as fold change in rifampicin MIC at <=0.25 times MIC incubated for overnight by microbroth dilution checkerboard assay relative to rifampicin alone; format: functional
In short: (§2)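 Checkerboard microdilution under MIC conditions (TSB, overnight, 37 °C). Two-fold series of each agent were combined on one plate before bacteria were added, and single-agent MICs were measured on the same plate. FIC = sum of combination MIC/alone MIC for each agent, taken from the most synergistic well. Three independent repeats, mean ± SD. ≤0.5 was taken as strong synergy and 0.5–<1 as weak.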

Pseudomonas aeruginosa [3] = test: Synergistic antibacterial activity against Pseudomonas aeruginosa NCTC 13437 assessed as fold change in rifampicin MIC at <=0.25 times MIC incubated for overnight by microbroth dilution checkerboard assay relative to rifampicin alone; format: functional; in short: as §1
Escherichia coli [4] = test: Synergistic antibacterial activity against Escherichia coli NCTC 12923 assessed as rifampicin MIC at <=0.25 times MIC incubated for overnight by microbroth dilution checkerboard assay; format: functional; in short: as §2
Klebsiella pneumoniae [5] = test: Synergistic antibacterial activity against Klebsiella pneumoniae NCTC 13368 assessed as fold change in rifampicin MIC at <=0.25 times MIC incubated for overnight by microbroth dilution checkerboard assay relative to rifampicin alone; format: functional
In short: (§3)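 Checkerboard run under the MIC conditions (TSB, overnight, 37 °C). Antibiotic and lipoguanidine 2-fold series were combined on one plate before bacteria were added. Growth/no-growth was scored as for the MIC (<0.1 OD600). Single-agent MICs were measured on the same plates. Three independent repeats were done.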

Klebsiella pneumoniae [6] = test: Synergistic antibacterial activity against […] Klebsiella pneumoniae M6 assessed as rifampicin MIC at <=0.25 times MIC incubated for overnight by microbroth dilution checkerboard assay; format: functional; in short: as §3
Escherichia coli [7] = test: Synergistic antibacterial activity against Escherichia coli NCTC 12923 assessed as fold change in rifampicin MIC at <=0.25 times MIC incubated for overnight by microbroth dilution checkerboard assay relative to rifampicin alone; format: functional; in short: as §2
Acinetobacter baumannii [8] = test: Synergistic antibacterial activity against Acinetobacter baumannii AYE assessed as fold change in rifampicin MIC at <=0.25 times MIC incubated for overnight by microbroth dilution checkerboard assay relative to rifampicin alone; format: functional; in short: as §2
Acinetobacter baumannii [9] = test: Synergistic antibacterial activity against Acinetobacter baumannii AYE assessed as rifampicin MIC at <=0.25 times MIC incubated for overnight by microbroth dilution checkerboard assay; format: functional; in short: as §2
Klebsiella pneumoniae [10] = test: Synergistic antibacterial activity against Klebsiella pneumoniae NCTC 13368 assessed as rifampicin MIC at <=0.25 times MIC incubated for overnight by microbroth dilution checkerboard assay; format: functional; in short: as §2
Pseudomonas aeruginosa [11] = test: Synergistic antibacterial activity against Pseudomonas aeruginosa PAO1 assessed as rifampicin MIC at <=0.25 times MIC incubated for overnight by microbroth dilution checkerboard assay; format: functional; in short: as §1
Acinetobacter baumannii [12] = test: Synergistic antibacterial activity against Acinetobacter baumannii ATCC 17978 assessed as rifampicin MIC at <=0.25 times MIC incubated for overnight by microbroth dilution checkerboard assay; format: functional; in short: as §2
Pseudomonas aeruginosa [13] = test: Synergistic antibacterial activity against Pseudomonas aeruginosa PAO1 assessed as fold change in rifampicin MIC at <=0.25 times MIC incubated for overnight by microbroth dilution checkerboard assay relative to rifampicin alone; format: functional; in short: as §1
Enterococcus faecium = test: Antibacterial activity against vancomycin resistant Enterococcus faecium NCTC 12204 assessed as bacterial growth inhibition incubated for overnight by microbroth dilution method; format: functional
In short: (§4)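 Microbroth dilution in Tryptic Soy Broth. DMSO stocks were diluted in TSB as 2-fold series. Overnight TSB cultures were back-diluted to OD 0.01 and mixed 1:1 with compound. Incubation was overnight at 37 °C. MIC is the lowest concentration with no visible growth (<0.1 OD600). DMSO at equivalent concentrations was checked.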

Klebsiella pneumoniae [14] = test: Antibacterial activity against ESBL Klebsiella pneumoniae NCTC 13368 assessed as bacterial growth inhibition incubated for overnight by microbroth dilution method
Pseudomonas aeruginosa [15] = test: Antibacterial activity against Pseudomonas aeruginosa NCTC 13437 assessed as bacterial growth inhibition incubated for overnight by microbroth dilution method; format: functional
In short: (§5)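 Broth microdilution in Tryptic Soy Broth. DMSO stocks were diluted in TSB as 2-fold series. Overnight TSB cultures were back-diluted to OD 0.01 and mixed 1:1 with compound. Incubation was overnight at 37 °C. MIC was the lowest concentration without visible growth (<0.1 OD600). DMSO vehicle was checked at equivalent concentrations.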

Staphylococcus aureus [16] = test: Antibacterial activity against methicillin sensitive Staphylococcus aureus 1199B assessed as bacterial growth inhibition incubated for overnight by microbroth dilution method; format: functional; in short: as §4
Acinetobacter baumannii [17] = test: Antibacterial activity against Acinetobacter baumannii ATCC 17978 assessed as bacterial growth inhibition incubated for overnight by microbroth dilution method; format: functional; in short: as §5
Acinetobacter baumannii [18] = test: Antibacterial activity against Acinetobacter baumannii AYE assessed as bacterial growth inhibition incubated for overnight by microbroth dilution method; format: functional; in short: as §5
Enterococcus faecalis [19] = test: Antibacterial activity against vancomycin resistant Enterococcus faecalis NCTC 12201 assessed as bacterial growth inhibition incubated for overnight by microbroth dilution method; format: functional; in short: as §4
Staphylococcus aureus [20] = test: Antibacterial activity against methicillin sensitive Staphylococcus aureus ATCC 9144 assessed as bacterial growth inhibition incubated for overnight by microbroth dilution method; format: functional; in short: as §4
Klebsiella pneumoniae [21] = test: Antibacterial activity against Klebsiella pneumoniae M6 assessed as bacterial growth inhibition incubated for overnight by microbroth dilution method
Staphylococcus aureus [22] = test: Antibacterial activity against methicillin resistant Staphylococcus aureus NCTC 13616 assessed as bacterial growth inhibition incubated for overnight by microbroth dilution method; format: functional; in short: as §4
Escherichia coli [23] = test: Antibacterial activity against Escherichia coli NCTC 12923 assessed as bacterial growth inhibition incubated for overnight by microbroth dilution method; format: functional; in short: as §5
Pseudomonas aeruginosa [24] = test: Antibacterial activity against Pseudomonas aeruginosa PAO1 assessed as bacterial growth inhibition incubated for overnight by microbroth dilution method; format: functional; in short: as §5
Staphylococcus aureus [25] = test: Antibacterial activity against methicillin resistant Staphylococcus aureus USA 300 assessed as bacterial growth inhibition incubated for overnight by microbroth dilution method; format: functional; in short: as §4
Enterococcus faecalis [26] = test: Antibacterial activity against vancomycin sensitive Enterococcus faecalis NCTC 775 assessed as bacterial growth inhibition incubated for overnight by microbroth dilution method

| Compound | MIC (Pseudomonas aeruginosa [1]) [µg/mL] | fold change (FC) (Acinetobacter baumannii [2]) | fold change (FC) (Pseudomonas aeruginosa [3]) | MIC (Escherichia coli [4]) [µg/mL] | fold change (FC) (Klebsiella pneumoniae [5]) | MIC (Klebsiella pneumoniae [6]) [µg/mL] | fold change (FC) (Escherichia coli [7]) | fold change (FC) (Acinetobacter baumannii [8]) | MIC (Acinetobacter baumannii [9]) [µg/mL] | MIC (Klebsiella pneumoniae [10]) [µg/mL] | MIC (Pseudomonas aeruginosa [11]) [µg/mL] | MIC (Acinetobacter baumannii [12]) [µg/mL] | fold change (FC) (Pseudomonas aeruginosa [13]) | further results |
| --- | --- | --- | --- | --- | --- | --- | --- | --- | --- | --- | --- | --- | --- | --- |
| CCCCCCCCCCNC(=N)NCCCC(=O)O | 32 | 0 | 0 | 32 | 0 | 32 | 0 | 0 | 8 | 32 | 32 | 2 | 0 | – |
| CCCCCCCCCCCC(=O)NCCCCN | 32 | 0 | 0 | 32 | 0 | 32 | 0 | 0 | 32 | 128 | 64 | 4 | 0 | – |
| CCCCCCCCCCCC(=O)NCCCC | 32 | 0 | 0 | 32 | 0 | 32 | 0 | 0 | 16 | 32 | 32 | 4 | 0 | – |
| CCCCCCCC/C=C\CCCCCCCCNC(=N)NCCCCCCCCN | – | – | – | – | – | – | – | – | – | – | – | – | – | MIC (Enterococcus faecium): 4 µg/mL (≈ 9.16 µM); MIC (Klebsiella pneumoniae [14]): 32 µg/mL (≈ 73.3 µM); MIC (Pseudomonas aeruginosa [15]): > 128 µg/mL; MIC (Staphylococcus aureus [16]): 4 µg/mL (≈ 9.16 µM); MIC (Acinetobacter baumannii [17]): 8 µg/mL (≈ 18.3 µM); MIC (Acinetobacter baumannii [18]): 32 µg/mL (≈ 73.3 µM); MIC (Enterococcus faecalis [19]): 2 µg/mL (≈ 4.58 µM); MIC (Staphylococcus aureus [20]): 4 µg/mL (≈ 9.16 µM); MIC (Klebsiella pneumoniae [21]): > 128 µg/mL; MIC (Staphylococcus aureus [22]): 4 µg/mL (≈ 9.16 µM); MIC (Escherichia coli [23]): 16 µg/mL (≈ 36.6 µM); MIC (Pseudomonas aeruginosa [24]): > 128 µg/mL; MIC (Staphylococcus aureus [25]): 2 µg/mL (≈ 4.58 µM); MIC (Enterococcus faecalis [26]): 4 µg/mL (≈ 9.16 µM) |
| CCCCCCCCCCNC(=N)NCCCCN(C)C | 0.5 | >=4 | >=4 | ≤ 0.125 | >=4 | ≤ 0.125 | >=4 | >=4 | ≤ 0.125 | 1 | 0.5 | ≤ 0.125 | >=4 | – |
| CCCCCCCC/C=C\CCCCCCCC(=O)NCCCCN | 64 | 0 | 0 | 32 | 0 | 64 | 0 | 0 | 16 | 32 | 64 | 4 | 0 | – |
| CO[C@@H]1[C@@H](OC(N)=O)[C@@H](O)[C@H](Oc2ccc3c(O)c(NC(=O)c4ccc(O)c(CC=C(C)C)c4)c(=O)oc3c2C)OC1(C)C [NOVOBIOCIN] | – | – | – | – | – | – | – | – | – | – | – | – | – | MIC (Klebsiella pneumoniae [14]): > 128 µg/mL; MIC (Pseudomonas aeruginosa [15]): > 128 µg/mL; MIC (Acinetobacter baumannii [17]): 8 µg/mL (≈ 13.1 µM); MIC (Acinetobacter baumannii [18]): 8 µg/mL (≈ 13.1 µM); MIC (Klebsiella pneumoniae [21]): > 128 µg/mL; MIC (Escherichia coli [23]): > 128 µg/mL; MIC (Pseudomonas aeruginosa [24]): > 128 µg/mL |
| CCCCCCCCCCNC(=N)NCCCCN1CCCC1 | 2 | >=4 | >=4 | ≤ 0.125 | >=4 | ≤ 0.125 | >=4 | >=4 | ≤ 0.125 | 0.5 | 0.5 | ≤ 0.125 | >=4 | – |
